Experimental data from ChEMBL document CHEMBL1151705, “Novel azalides derived from 16-membered macrolides. Part II: Isolation of the linear 9-formylcarboxylic acid and its sequential macrocyclization with an amino alcohol or an azidoamine” (2008).
In brackets after ≈: the same amount, converted by molar mass.

Assays:
Format in all cases: functional
[1] = test system: Haemophilus influenzae; experiment: Antimicrobial activity against drug-susceptible Haemophilus influenzae 3 after 20 hrs by agar dilution method; conditions: Haemophilus influenzae, 20 h; read-out: MIC
Method in brief: (§1)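 Streptococci, H. influenzae and M. catarrhalis were precultured on blood agar plates. Suspensions of about 10⁶ CFU/ml were inoculated onto sensitivity disk agar supplemented with 5% horse blood and incubated at 37 °C for 20 h. MIC was read as the lowest drug concentration with no visible growth.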

[2] = test system: Staphylococcus aureus; experiment: Antimicrobial activity against Staphylococcus aureus 6 expressing inducible ermB after 20 hrs by agar dilution method
Method in brief: (§2)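 Agar dilution MIC. S. aureus seed culture was grown in sensitivity test broth. Cell suspension (about 10⁶ CFU/ml) was inoculated onto sensitivity disk agar with 5% horse blood and incubated at 37 °C for 20 h. MIC was the lowest drug concentration that prevented visible growth.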

[3] = test system: Streptococcus pyogenes; experiment: Antimicrobial activity against Streptococcus pyogenes 2 constitutively expressing ermB after 20 hrs by agar dilution method; method in brief: as §1
[4] = test system: Streptococcus pyogenes; experiment: Antimicrobial activity against drug-susceptible Streptococcus pyogenes 1 after 20 hrs by agar dilution method; conditions: Streptococcus pyogenes, 20 h; read-out: MIC; method in brief: as §1
[5] = test system: Streptococcus pneumoniae; experiment: Antimicrobial activity against drug-susceptible Streptococcus pneumoniae DP1 Type1 after 20 hrs by agar dilution method; conditions: Streptococcus pneumoniae, 20 h; read-out: MIC; method in brief: as §1
[6] = test system: Staphylococcus aureus; experiment: Antimicrobial activity against drug-susceptible Staphylococcus aureus 209P JC-1 after 20 hrs by agar dilution method; conditions: Staphylococcus aureus, 209P, 20 h; read-out: MIC; method in brief: as §2
[7] = test system: Moraxella catarrhalis; experiment: Antimicrobial activity against drug-susceptible Moraxella catarrhalis 2 after 20 hrs by agar dilution method; conditions: Moraxella catarrhalis, 20 h; read-out: MIC; method in brief: as §1
[8] = test system: Streptococcus pyogenes; experiment: Antimicrobial activity against Streptococcus pyogenes 3 expressing mefA after 20 hrs by agar dilution method; conditions: Streptococcus pyogenes, 20 h; read-out: MIC; method in brief: as §1
[9] = test system: Haemophilus influenzae; experiment: Antimicrobial activity against drug-susceptible Haemophilus influenzae 1 after 20 hrs by agar dilution method; conditions: Haemophilus influenzae, 20 h; read-out: MIC; method in brief: as §1
[10] = test system: Streptococcus pneumoniae; experiment: Antimicrobial activity against drug-susceptible Streptococcus pneumoniae 2 after 20 hrs by agar dilution method; conditions: Streptococcus pneumoniae, 20 h; read-out: MIC; method in brief: as §1
[11] = test system: Haemophilus influenzae; experiment: Antimicrobial activity against drug-susceptible Haemophilus influenzae 4 after 20 hrs by agar dilution method; conditions: Haemophilus influenzae, 20 h; read-out: MIC; method in brief: as §1
[12] = test system: Staphylococcus aureus; experiment: Antimicrobial activity against drug-susceptible Staphylococcus aureus 3 after 20 hrs by agar dilution method; conditions: Staphylococcus aureus, 20 h; read-out: MIC; method in brief: as §2
[13] = test system: Streptococcus pneumoniae; experiment: Antimicrobial activity against Streptococcus pneumoniae 7 expressing inducible ermB after 20 hrs by agar dilution method; conditions: Streptococcus pneumoniae, 20 h; read-out: MIC; method in brief: as §1
[14] = test system: Staphylococcus aureus; experiment: Antimicrobial activity against drug-susceptible Staphylococcus aureus 2 after 20 hrs by agar dilution method; conditions: Staphylococcus aureus, 20 h; read-out: MIC; method in brief: as §2
[15] = test system: Haemophilus influenzae; experiment: Antimicrobial activity against drug-susceptible Haemophilus influenzae 2 after 20 hrs by agar dilution method; conditions: Haemophilus influenzae, 20 h; read-out: MIC; method in brief: as §1
[16] = test system: Moraxella catarrhalis; experiment: Antimicrobial activity against drug-susceptible Moraxella catarrhalis 1 after 20 hrs by agar dilution method; conditions: Moraxella catarrhalis, 20 h; read-out: MIC; method in brief: as §1
[17] = test system: Staphylococcus aureus; experiment: Antimicrobial activity against Staphylococcus aureus 4 constitutively expressing ermA after 20 hrs by agar dilution method; method in brief: as §2
[18] = test system: Streptococcus pneumoniae; experiment: Antimicrobial activity against Streptococcus pneumoniae 5 constitutively expressing ermB/mefA after 20 hrs by agar dilution method; conditions: Streptococcus pneumoniae, 20 h; read-out: MIC; method in brief: as §1
[19] = test system: Streptococcus pneumoniae; experiment: Antimicrobial activity against Streptococcus pneumoniae 9 expressing mefA after 20 hrs by agar dilution method; conditions: Streptococcus pneumoniae, 20 h; read-out: MIC; method in brief: as §1
[20] = test system: Streptococcus pneumoniae; experiment: Antimicrobial activity against Streptococcus pneumoniae 10 expressing mefA after 20 hrs by agar dilution method; conditions: Streptococcus pneumoniae, 20 h; read-out: MIC; method in brief: as §1
[21] = test system: Streptococcus pneumoniae; experiment: Antimicrobial activity against Streptococcus pneumoniae 8 expressing inducible ermB after 20 hrs by agar dilution method; conditions: Streptococcus pneumoniae, 20 h; read-out: MIC; method in brief: as §1
[22] = test system: Streptococcus pneumoniae; experiment: Antimicrobial activity against Streptococcus pneumoniae 6 constitutively expressing ermB after 20 hrs by agar dilution method; conditions: Streptococcus pneumoniae, 20 h; read-out: MIC; method in brief: as §1
[23] = test system: Staphylococcus aureus; experiment: Antimicrobial activity against Staphylococcus aureus 5 expressing inducible ermB after 20 hrs by agar dilution method; conditions: Staphylococcus aureus, 20 h; read-out: MIC; method in brief: as §2

MIC [1] [µg/mL] | MIC [2] [µg/mL] | MIC [3] [µg/mL] | MIC [4] [µg/mL] | MIC [5] [µg/mL] | MIC [6] [µg/mL] | MIC [7] [µg/mL] | MIC [8] [µg/mL] | MIC [9] [µg/mL] | MIC [10] [µg/mL] | MIC [11] [µg/mL] | MIC [12] [µg/mL] | MIC [13] [µg/mL] | MIC [14] [µg/mL] | MIC [15] [µg/mL] | MIC [16] [µg/mL] | MIC [17] [µg/mL] | MIC [18] [µg/mL] | MIC [19] [µg/mL] | MIC [20] [µg/mL] | further results | SMILES
64 (≈ 84.3 µM) | 64 (≈ 84.3 µM) | > 128 | 16 (≈ 21.1 µM) | 16 (≈ 21.1 µM) | 64 (≈ 84.3 µM) | 8 (≈ 10.5 µM) | 128 (≈ 169 µM) | 64 (≈ 84.3 µM) | 16 (≈ 21.1 µM) | 128 (≈ 169 µM) | 64 (≈ 84.3 µM) | > 128 | 32 (≈ 42.2 µM) | 8 (≈ 10.5 µM) | 8 (≈ 10.5 µM) | > 128 | > 128 | 32 (≈ 42.2 µM) | 32 (≈ 42.2 µM) | MIC [21]: > 128 µg/mL; MIC [22]: > 128 µg/mL; MIC [23]: 64 µg/mL (≈ 84.3 µM) | CCC(=O)O[C@@H]1CC(=O)NCCCN(CCCc2ccnc3ccccc23)C[C@H](O)[C@H](C)C[C@H](CC=O)[C@H](O[C@@H]2O[C@H](C)[C@@H](O)[C@H](N(C)C)[C@H]2O)[C@H]1OC
8 (≈ 8.06 µM) | 2 (≈ 2.02 µM) | > 128 | 0.5 (≈ 0.504 µM) | 0.5 (≈ 0.504 µM) | 0.5 (≈ 0.504 µM) | 1 (≈ 1.01 µM) | 1 (≈ 1.01 µM) | > 128 | 0.5 (≈ 0.504 µM) | 8 (≈ 8.06 µM) | 1 (≈ 1.01 µM) | > 128 | 2 (≈ 2.02 µM) | 2 (≈ 2.02 µM) | 0.5 (≈ 0.504 µM) | > 128 | > 128 | 1 (≈ 1.01 µM) | 0.5 (≈ 0.504 µM) | MIC [21]: > 128 µg/mL; MIC [22]: > 128 µg/mL; MIC [23]: 1 µg/mL (≈ 1.01 µM) | CCOC(=O)[C@H]1[C@H](C)O[C@@H](O[C@H]2[C@H](N(C)C)[C@@H](O)[C@H](O[C@H]3[C@@H](CC=O)C[C@@H](C)[C@@H](OC(C)=O)CN(CCCCc4ccccc4)CCNC(=O)C[C@@H](OC(=O)CC)[C@@H]3OC)O[C@@H]2C)C[C@@]1(C)OC(C)=O
4 (≈ 4.08 µM) | 0.5 (≈ 0.511 µM) | > 128 | 0.06 (≈ 0.0613 µM) | 0.06 (≈ 0.0613 µM) | 0.13 (≈ 0.133 µM) | 0.25 (≈ 0.255 µM) | 0.13 (≈ 0.133 µM) | 32 (≈ 32.7 µM) | 0.13 (≈ 0.133 µM) | 8 (≈ 8.17 µM) | 0.25 (≈ 0.255 µM) | 8 (≈ 8.17 µM) | 0.5 (≈ 0.511 µM) | 1 (≈ 1.02 µM) | 0.13 (≈ 0.133 µM) | > 128 | 128 (≈ 131 µM) | 0.06 (≈ 0.0613 µM) | 0.06 (≈ 0.0613 µM) | MIC [21]: 8 µg/mL (≈ 8.17 µM); MIC [22]: > 128 µg/mL; MIC [23]: 0.5 µg/mL (≈ 0.511 µM) | CCOC(=O)[C@H]1[C@H](C)O[C@@H](O[C@H]2[C@H](N(C)C)[C@@H](O)[C@H](O[C@H]3[C@@H](CC=O)C[C@@H](C)[C@@H](O)CN(CCCCc4ccccc4)CC[C@@H](C)OC(=O)C[C@@H](OC(=O)CC)[C@@H]3OC)O[C@@H]2C)C[C@@]1(C)OC(C)=O
2 (≈ 2.07 µM) | 0.5 (≈ 0.519 µM) | > 128 | 0.13 (≈ 0.135 µM) | 0.13 (≈ 0.135 µM) | 0.25 (≈ 0.259 µM) | 0.25 (≈ 0.259 µM) | 0.5 (≈ 0.519 µM) | 8 (≈ 8.3 µM) | 0.25 (≈ 0.259 µM) | 4 (≈ 4.15 µM) | 0.25 (≈ 0.259 µM) | 16 (≈ 16.6 µM) | 1 (≈ 1.04 µM) | 0.5 (≈ 0.519 µM) | 0.13 (≈ 0.135 µM) | > 128 | > 128 | 0.25 (≈ 0.259 µM) | 0.25 (≈ 0.259 µM) | MIC [21]: 16 µg/mL (≈ 16.6 µM); MIC [22]: > 128 µg/mL; MIC [23]: 0.25 µg/mL (≈ 0.259 µM) | CCOC(=O)[C@H]1[C@H](C)O[C@@H](O[C@H]2[C@H](N(C)C)[C@@H](O)[C@H](O[C@H]3[C@@H](CC=O)C[C@@H](C)[C@@H](O)CN(CCCCc4ccccc4)CCCNC(=O)C[C@@H](OC(=O)CC)[C@@H]3OC)O[C@@H]2C)C[C@@]1(C)OC(C)=O
4 (≈ 4.14 µM) | 0.5 (≈ 0.518 µM) | > 128 | 0.06 (≈ 0.0622 µM) | 0.13 (≈ 0.135 µM) | 0.25 (≈ 0.259 µM) | 0.25 (≈ 0.259 µM) | 0.13 (≈ 0.135 µM) | 16 (≈ 16.6 µM) | 0.13 (≈ 0.135 µM) | 8 (≈ 8.29 µM) | 0.25 (≈ 0.259 µM) | 4 (≈ 4.14 µM) | 1 (≈ 1.04 µM) | 1 (≈ 1.04 µM) | 0.13 (≈ 0.135 µM) | > 128 | > 128 | 0.25 (≈ 0.259 µM) | 0.13 (≈ 0.135 µM) | MIC [21]: 16 µg/mL (≈ 16.6 µM); MIC [23]: 0.25 µg/mL (≈ 0.259 µM) | CCOC(=O)[C@H]1[C@H](C)O[C@@H](O[C@H]2[C@H](N(C)C)[C@@H](O)[C@H](O[C@H]3[C@@H](CC=O)C[C@@H](C)[C@@H](O)CN(CCCCc4ccccc4)CCCOC(=O)C[C@@H](OC(=O)CC)[C@@H]3OC)O[C@@H]2C)C[C@@]1(C)OC(C)=O
4 (≈ 3.97 µM) | 1 (≈ 0.993 µM) | > 128 | 0.25 (≈ 0.248 µM) | 0.25 (≈ 0.248 µM) | 0.5 (≈ 0.496 µM) | 0.5 (≈ 0.496 µM) | 0.25 (≈ 0.248 µM) | > 128 | 0.25 (≈ 0.248 µM) | 8 (≈ 7.94 µM) | 0.5 (≈ 0.496 µM) | 8 (≈ 7.94 µM) | 1 (≈ 0.993 µM) | 2 (≈ 1.99 µM) | 0.25 (≈ 0.248 µM) | > 128 | > 128 | 0.5 (≈ 0.496 µM) | 0.25 (≈ 0.248 µM) | MIC [21]: 32 µg/mL (≈ 31.8 µM); MIC [23]: 0.5 µg/mL (≈ 0.496 µM) | CCOC(=O)[C@H]1[C@H](C)O[C@@H](O[C@H]2[C@H](N(C)C)[C@@H](O)[C@H](O[C@H]3[C@@H](CC=O)C[C@@H](C)[C@@H](OC(C)=O)CN(CCCCc4ccccc4)CCCOC(=O)C[C@@H](OC(=O)CC)[C@@H]3OC)O[C@@H]2C)C[C@@]1(C)OC(C)=O
